Active and inactive are the calls of the source.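 How the source made its calls, unless noted: active means inhibition at or above 50% at 10 µM; inactive means inhibition below 50%.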
Legend:
[1] = inhibitors of TNFa-induced NFkB p65 translocation, primary screen, imaging, HUVEC, MLSMR starter and 10KST1 sets (AID 438;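 active means inhibition above 20% together with a positive visual image hit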;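 further: compound added about 3h40 before a 20 min TNFalpha stimulation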;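 on inhibition: signal is the nuclear over cytoplasmic p65 intensity ratio per well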); settings: HUVEC TNFa-induced p65 nuclear translocation; cell count: measured here: nuclei count (cytotoxicity indicator), at 2.08 µM; inhibition: at 2 µM, stronger effect = higher value, 0% TNFa-plus-vehicle, 100% no-TNFa wells
[2] = reduction of polyQ htt aggregates in cells – imaging, exon1htt(103Q)mCFP cells, high-content imaging, primary screen (AID 483;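 active means visual image review flags a hit and inhibition of aggregation exceeds 20%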;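 further: compound exposure lasted 3 days before fixation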;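 on nuclei count: percent of the per-plate median nuclei count of sample wells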); settings: exon1htt(103Q)mCFP cell line, aggregate imaging, at 2 µM; inhibition of aggregation: stronger effect = higher value; nuclei count: measured here: cell count, toxicity
[3] = endothelial E-selectin expression blockers – imaging, HUVEC, immunofluorescence, MLSMR starter and 10KST1 sets, primary screen (AID 487;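 active means visually confirmed hit in the image check and inhibition above 20%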;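 on inhibition: signal is fraction of cell area covered by stained E-selectin grains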;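 on nuclei count: 100% = median nuclei count of all wells on the same plate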); settings: HUVEC TNFalpha-induced E-selectin immunofluorescence imaging, at 2 µM; inhibition: stronger effect = higher value; nuclei count: measured here: cell number, toxicity
[4] = target: Voltage-gated potassium channel subunit beta-2 (Rattus norvegicus) (UniProt P62483); assay: inhibitors of rat Kvbeta2 reductase activity – biochemical, NADPH fluorescence, primary screen (AID 622;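 active means fluorescence slope higher than the sample average by over 3 SD, cut at about -0.22 in these data, passing the limit was not always enough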;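 further: slope of raw intensity against log time taken from 70 to 1610 s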); settings: recombinant KvBeta, 4-cyanobenzaldehyde reduction, at 10 µM, stronger effect = higher value
Chain of Voltage-gated potassium channel subunit beta-2 (Rattus norvegicus) (P62483 whole entry, looked up): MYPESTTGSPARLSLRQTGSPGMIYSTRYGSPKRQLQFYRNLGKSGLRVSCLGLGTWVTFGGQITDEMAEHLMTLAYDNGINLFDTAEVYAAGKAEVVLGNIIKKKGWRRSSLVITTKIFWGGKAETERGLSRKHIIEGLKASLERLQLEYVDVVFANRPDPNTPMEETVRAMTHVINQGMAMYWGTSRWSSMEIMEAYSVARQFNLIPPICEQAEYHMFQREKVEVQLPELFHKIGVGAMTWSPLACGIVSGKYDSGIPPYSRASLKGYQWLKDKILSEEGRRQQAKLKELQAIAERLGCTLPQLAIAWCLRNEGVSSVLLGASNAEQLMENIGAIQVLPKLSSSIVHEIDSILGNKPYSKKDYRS

[5] = target: Voltage-gated potassium channel subunit beta-2 (Rattus norvegicus) (UniProt P62483); assay: enhancers of rat Kvbeta2 NADPH turnover – biochemical, NADPH fluorescence, primary screen (AID 623;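 active means NADPH fluorescence slope more negative than the mean of all samples by about 3 SD, 99.7% confidence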;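 further: fluorescence intensity change per second fitted from 20 to 320 s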); settings: Recombinant KvBeta, NADPH fluorescence decrease slope, 10 min; at 10 µM; stronger effect = lower value
[6] = target: Alpha-2C adrenergic receptor (Homo sapiens) (UniProt P18825); assay: compounds altering alpha2C-coupled GIRK flux – cell-based, HEK293 alpha2C/GIRK1/2, thallium flux, primary screen (AID 624;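 active means fluorescence slope after compound addition differing from the mean of all screened samples at 99.7% confidence, in either direction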;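 further: slope of fluorescence ratio to pre-addition baseline per second over 15 to 24 s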); settings: thallium flux BTC fluorescence, at 10 µM, actives lie on both sides
Chain of Alpha-2C adrenergic receptor (Homo sapiens) (P18825 whole entry, looked up): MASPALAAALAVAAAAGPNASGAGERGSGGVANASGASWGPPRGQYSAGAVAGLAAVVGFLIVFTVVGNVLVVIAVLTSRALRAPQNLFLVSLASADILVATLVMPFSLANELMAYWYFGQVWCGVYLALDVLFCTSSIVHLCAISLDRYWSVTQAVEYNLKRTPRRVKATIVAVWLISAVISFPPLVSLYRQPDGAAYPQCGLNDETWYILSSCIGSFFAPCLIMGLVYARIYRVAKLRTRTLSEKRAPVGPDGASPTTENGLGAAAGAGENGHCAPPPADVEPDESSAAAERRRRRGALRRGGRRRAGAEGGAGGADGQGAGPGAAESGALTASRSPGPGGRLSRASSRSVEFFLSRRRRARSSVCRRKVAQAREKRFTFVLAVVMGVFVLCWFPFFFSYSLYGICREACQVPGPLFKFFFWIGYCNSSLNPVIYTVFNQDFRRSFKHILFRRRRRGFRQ

[7] = inhibitors of larval lipid processing in zebrafish, primary screen, whole organism, PED6 fluorescence, gall bladder and intestine (AID 686;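 active means a full or partial loss of lipid-probe fluorescence in the fish gall bladder, intestine or both, judged by eye; inactive means no fluorescence loss, or compound toxic to the fish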;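 further: larvae 5 to 7 days old with five fish per well; signal comes from phospholipase A2 cleavage of quenched PED6 carried via bile; overnight exposure to compound and PED6 before scoring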); settings: Zebrafish larvae PED6 lipid processing, fluorescence scoring; screened at 20 µM (by protocol)
In short: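 System: live zebrafish larvae aged 5-7 days, whole organism; measure: graded gall bladder and intestinal fluorescence inhibition per well; incubation: overnight exposure; reagent: ingested quenched lipid PED6 at 100 nM; signal: By-eye fluorescence microscopy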

[8] = blockers of RIG-like receptor reporter activation – cell-based, Sendai virus stimulus, luciferase, 10K MLSCN set, TLR/RLR signaling modifier project, primary screen (AID 602276); settings: HEK293 RL24 IRF3 luciferase reporter, at 10 µM, stronger effect = higher value;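 further: firefly luciferase from ISG56 promoter only with Renilla not read in this screen; 0% = Sendai virus plus DMSO and 100% = medium plus DMSO without virus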
[9] = TLR3 IRF3 reporter activation blockers – cell-based, poly I:C stimulus, luciferase, 10K MLSCN set, primary screen (AID 602277;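 active means inhibition of the reporter signal at or above 50%; inactive means inhibition below 50%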); settings: HEK293-TLR3 RL24 IRF3 luciferase reporter, at 10 µM, stronger effect = higher value

| Structure (SMILES) | cell count [1] | inhibition [1] | inhibition of aggregation [2] | nuclei count [2] [%] | inhibition [3] | nuclei count [3] [%] | fluorescence slope [4] | NADPH fluorescence slope [5] | slope [6] | outcome [7] | inhibition [8] | inhibition [9] |
| --- | --- | --- | --- | --- | --- | --- | --- | --- | --- | --- | --- | --- |
| CCOC(=O)c1cnc(-n2nc(C)cc2C)nc1N1CC(C)OC(C)C1 (centres undefined) | 654 | -15.5% (inactive) | 29.7% (inactive) | 69.8 | -1.6% (inactive) | 96.9 | -0.411 (inactive) | -3.9e-05 (inactive) | 0.00483 (inactive) | inactive | -6.36% (inactive) | 6.34% (inactive) |
| CCCc1cc(N2CCCC2)n2nc(C)c(-c3ccccc3)c2n1 | 531 | -11% (inactive) | -13.4% (inactive) | 112 | -22.9% (inactive) | 122 | -0.118 (inactive) | 9.3e-07 (inactive) | 0.00457 (inactive) | inactive | 14% (inactive) | -0.253% (inactive) |
| Cc1csc(NC(=O)c2ccccc2C(=O)O)n1 | 418 | 9% (inactive) | -16.7% (inactive) | 111 | -46.7% (inactive) | 116 | -0.358 (inactive) | -6.8e-05 (inactive) | 0.00549 (inactive) | inactive | 5.94% (inactive) | 3.54% (inactive) |
| COc1cc(S(=O)(=O)NC2CCCCC2C)ccc1Cl (centres undefined) | 691 | 4.8% (inactive) | -2% (inactive) | 114 | -69.9% (inactive) | 106 | -0.411 (inactive) | 2.4e-05 (inactive) | 0.00366 (inactive) | inactive | -3.61% (inactive) | -3.48% (inactive) |
| Cc1cccc(C)c1-n1nnnc1SCSc1nnnn1-c1c(C)cccc1C | 409 | 7.5% (inactive) | -3.2% (inactive) | 101 | -231% (inactive) | 116 | -0.445 (inactive) | -2.4e-07 (inactive) | 0.00806 (inactive) | inactive | 4.69% (inactive) | 15% (inactive) |
| Cc1nc2ccccc2nc1OCC(=O)Nc1cc(C(F)(F)F)ccc1N1CCOCC1 | 410 | -5.6% (inactive) | 19.2% (inactive) | 85.4 | 80.7% (active) | 113 | -0.429 (inactive) | -3e-05 (inactive) | 0.00495 (inactive) | inactive | 12.4% (inactive) | 8.99% (inactive) |
| CCCc1cc(=O)oc2cc(C)cc(OC(=O)c3ccco3)c12 | 298 | -9% (inactive) | 14.4% (inactive) | 86 | -170% (inactive) | 108 | -0.399 (inactive) | -3.5e-05 (inactive) | 0.00456 (inactive) | inactive | -12.5% (inactive) | -18.4% (inactive) |
| COCCn1c(C)cc(C(=O)COC(=O)c2ccc(N3CCCC3=O)cc2)c1C | 527 | -16.9% (inactive) | 12.8% (inactive) | 97.9 | 26.9% (inactive) | 103 | -0.329 (inactive) | -7.1e-05 (inactive) | 0.00515 (inactive) | inactive | 14.7% (inactive) | 26.1% (inactive) |
| COc1cccc(CC(=O)Nn2c(C)nc3ccccc3c2=O)c1 | 375 | 10.5% (inactive) | -8.2% (inactive) | 102 | -2% (inactive) | 115 | -0.395 (inactive) | -6e-05 (inactive) | 0.00573 (inactive) | inactive | -2.22% (inactive) | 98% (active) |
| Cc1ccc(Cn2c(SCC(N)=O)nc3c2c(=O)n(C)c(=O)n3C)cc1 | 582 | -6.2% (inactive) | 19.4% (inactive) | 88 | 29.5% (inactive) | 72.3 | -0.333 (inactive) | 1e-05 (inactive) | 0.00505 (inactive) | inactive | 0.352% (inactive) | 2.84% (inactive) |
| CCC(=O)Nc1ccc(NC(=O)c2ccccn2)cn1 | 778 | -11% (inactive) | -6.5% (inactive) | 102 | -9.1% (inactive) | 104 | -0.402 (inactive) | -5.9e-05 (inactive) | 0.00517 (inactive) | inactive | -3% (inactive) | 99.2% (active) |
| c1ccc(-c2nnc(SCc3nc4ccccc4[nH]3)o2)cc1 | 285 | 8.2% (inactive) | -3.4% (inactive) | 94.1 | 34.3% (inactive) | 87.8 | -0.304 (inactive) | -1.4e-05 (inactive) | 0.00613 (inactive) | inactive | 12.6% (inactive) | -7.21% (inactive) |
| C1CCN=C(Nc2nc3c(s2)CCCC3)CC1 | 432 | 7.3% (inactive) | -10.9% (inactive) | 118 | 8.7% (inactive) | 110 | -0.413 (inactive) | -3.8e-05 (inactive) | 0.00517 (inactive) | inactive | -23.9% (inactive) | -50% (inactive) |
| CSc1ccccc1NC(=O)CN(c1ccccc1)S(=O)(=O)N(C)C | 429 | -0.8% (inactive) | 1.4% (inactive) | 96 | 4.1% (inactive) | 140 | -0.356 (inactive) | 3.3e-06 (inactive) | 0.00624 (inactive) | inactive | 15.6% (inactive) | 20.5% (inactive) |
| O=C(CN1CCC(n2nnc3ccccc32)CC1)Nc1ccc2c(c1)CCC2 | 643 | -9.3% (inactive) | 4.8% (inactive) | 96.4 | -27% (inactive) | 107 | -0.42 (inactive) | -4.8e-05 (inactive) | 0.00413 (inactive) | inactive | 16% (inactive) | 19% (inactive) |
| COc1cc2cc(C(c3nnnn3C3CCCC3)N3CCCCCC3)c(=O)[nH]c2cc1OC (centres undefined) | 477 | -13.3% (inactive) | 22.5% (inactive) | 75 | 40.8% (inactive) | 73.4 | -0.351 (inactive) | -7.3e-05 (inactive) | 0.00516 (inactive) | inactive | 17% (inactive) | 20.8% (inactive) |
| CN(Cc1ccc(-n2cccn2)cc1)C(=O)c1cnn2c1NC(c1ccco1)CC2C(F)(F)F (centres undefined) | 326 | 9.3% (inactive) | -30.3% (inactive) | 115 | -100% (inactive) | 120 | -0.509 (inactive) | -4e-05 (inactive) | 0.00457 (inactive) | inactive | 8.13% (inactive) | 5.75% (inactive) |
| c1ccc(OCCCn2nnc(-c3ccncc3)n2)cc1 | 604 | -9.9% (inactive) | 2.3% (inactive) | 91.9 | -57.3% (inactive) | 114 | -0.454 (inactive) | -2.7e-05 (inactive) | 0.00445 (inactive) | inactive | 13.2% (inactive) | -7.55% (inactive) |
| COc1ccccc1NC(=O)N(Cc1ccco1)Cc1cc2cccc(C)c2[nH]c1=O | 333 | -9.3% (inactive) | 18.6% (inactive) | 105 | 30.7% (inactive) | 89.2 | -0.347 (inactive) | -5.6e-05 (inactive) | 0.00419 (inactive) | inactive | 8.12% (inactive) | -0.891% (inactive) |
| COc1ccccc1N(CC(=O)NC1CCCC1)C(=O)CCC(=O)Nc1cc(C)on1 | 566 | -8.6% (inactive) | 10.8% (inactive) | 96.8 | -29.3% (inactive) | 102 | -0.408 (inactive) | -5.9e-05 (inactive) | 0.00447 (inactive) | inactive | -11.8% (inactive) | -11.2% (inactive) |
| O=C(Nc1ccc2oc(=O)ccc2c1)c1cccnc1 | 423 | 7.5% (inactive) | 4% (inactive) | 90.8 | 1.2% (inactive) | 91.9 | -0.434 (inactive) | -8.3e-06 (inactive) | 0.00437 (inactive) | inactive | 6.9% (inactive) | 0.246% (inactive) |
| COCCN(CCOC)C(=O)CCn1c(=O)oc2ccccc21 | 589 | 3.3% (inactive) | 2.1% (inactive) | 107 | 37.7% (inactive) | 100 | -0.462 (inactive) | -5.7e-05 (inactive) | 0.00623 (inactive) | inactive | 17.5% (inactive) | 8.78% (inactive) |
| CC(CCc1ccccc1)NC(=O)C1CCN(S(=O)(=O)c2cnc[nH]2)CC1 (centres undefined) | 554 | -20.8% (inactive) | -7.9% (inactive) | 107 | 16.4% (inactive) | 110 | -0.367 (inactive) | -5.5e-05 (inactive) | 0.00556 (inactive) | inactive | 9.51% (inactive) | 18% (inactive) |
| COc1ccc(NC(=O)Cn2nnc(-c3ccccc3F)n2)cc1Cl | 602 | -9.3% (inactive) | -0.1% (inactive) | 92.6 | -59.1% (inactive) | 107 | -0.382 (inactive) | 1.8e-05 (inactive) | 0.00543 (inactive) | inactive | 7.23% (inactive) | 38.7% (inactive) |
| Cc1sc2ncnc(Oc3ccc(-n4ccnc4)cc3)c2c1C | 377 | -13.2% (inactive) | -1% (inactive) | 109 | -56.2% (inactive) | 140 | -0.382 (inactive) | 7e-06 (inactive) | 0.00491 (inactive) | inactive | -6.33% (inactive) | -14.4% (inactive) |
| COc1ccc(S(=O)(=O)NCCSCc2ccco2)cc1Cl | 362 | 4.4% (inactive) | 13% (inactive) | 94 | 13.2% (inactive) | 108 | -0.424 (inactive) | -6.4e-06 (inactive) | 0.00484 (inactive) | inactive | 20.4% (inactive) | 19.9% (inactive) |
| COc1ccc(CCN(Cc2cc3cccc(C)c3[nH]c2=O)C(=O)N2CCCC2)cc1OC | 207 | 2.1% (inactive) | 8.7% (inactive) | 94.8 | 11.6% (inactive) | 91.3 | -0.458 (inactive) | -8.2e-05 (inactive) | 0.00488 (inactive) | inactive | 10.3% (inactive) | 16.5% (inactive) |

Reference: PubChem BioAssay
